Publication PMC3446773 (Cancer research, 2009)

Experiments:
[1] = test system: MDA-MB-231 orthotopic breast tumor xenograft; test: Orthotopic breast cancer xenograft in nude mice; assay type: in vivo, nu/nu mice; details: for Blood vessel density in tumor (CD31 staining): 10 mg/kg i.p. alone, four doses; for Tumor size relative to controls: 10 mg/kg i.p., twice per week for 2 wk, starting 2 wk after cell transplantation; for Tumor volume relative to control group: 3 mg/kg i.p., P < 0.01, 1b vs 1a not different (P = 0.16)
Summary of the method: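 Female nu/nu mice, 4–6 wk, anesthetized with ketamine/xylazine i.p. Trypsinized MDA-MB-231 cells in cross-linkable ECM (5 × 10^7 cells/mL) were injected into the fourth mammary fat pad (200 µL; 100 µL in 3 mg/kg study). From 2 wk after implant, i.p. twice weekly for 2 wk; six mice/group; saline control. Arms: test compound 10 mg/kg, Taxol 10 mg/kg, Taxol week 1 then compound week 2; diastereomers 3 mg/kg. Volume = width² × length/2.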

[2] = target: T1, recombinant hemagglutinin-tagged ATX (ATX-HA) (Homo sapiens, UniProt Q13822); test: ATX assay, hydrolysis of fluorogenic substrate FS-3; assay type: biochemical; details: for ATX inhibition: 10 μmol/L, FS-3 substrate 1 μmol/L, 2 h, 37°C; for IC50: read-out: ATX inhibition IC50, FS-3 substrate, 0.01 to 10 μmol/L
Summary of the method: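 Mixed with FS-3 (final 1 µmol/L) and test compound (0.01–10 µmol/L) in assay buffer with BSA. Fluorescence read at ex 485/em 538 nm over 2 h, 37°C. The 0–120 min difference was normalized to vehicle; triplicate wells, % inhibition; Student's t test.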

MDA-MB-231 cells [3] = test: Scratch wound assay; assay type: cell-based, human; details: for Effect on MDA-MB-231 cell migration: 10 and 40 μmol/L, 24 h
human LPA4 = human LPA4 (Homo sapiens, UniProt Q99677); test: Ca2+ mobilization assay, LPA4 expressed in CHO cells; assay type: cell-based; details: for LPA4 ligand type: Ca2+ mobilization, CHO cells; for LPA4 inhibition: at 30 μmol/L (400 nmol/L LPA)
human LPA5 = human LPA5 (Homo sapiens, UniProt Q9H1C0); test: Ca2+ mobilization assay, LPA5 expressed in RH7777 cells; assay type: cell-based; details: for LPA5 ligand type: transiently transfected; for LPA5 E max: at 10 μmol/L
Summary of the method: (§1)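 Intracellular Ca2+ mobilization measured in RH7777 cells expressing the human receptor (LPA1, LPA2, LPA3 or LPA5); parental line intrinsically unresponsive to LPA. Both activation and inhibition of LPA responses tested. Quadruplicate tests; EC50, IC50 and Ki derived by sigmoid curve fitting.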

human LPA2 = human LPA2 (Homo sapiens, UniProt Q9HBW0); test: Ca2+ mobilization assay, LPA2 expressed in RH7777 cells; assay type: cell-based; details: for Ki: read-out: LPA2 Ki; for IC50: read-out: LPA2 antagonist IC50
Summary of the method: as §1

human LPA3 = target: T2, human LPA3 (Homo sapiens, UniProt Q9UBY5); test: Ca2+ mobilization assay, LPA3 expressed in RH7777 cells; assay type: cell-based; details: for LPA3 ligand type / Ki / IC50: Ca2+ mobilization, RH7777 cells; for Ki: read-out: LPA3 Ki; for IC50: read-out: LPA3 antagonist IC50
T2 sequence (Q9UBY5 1-353): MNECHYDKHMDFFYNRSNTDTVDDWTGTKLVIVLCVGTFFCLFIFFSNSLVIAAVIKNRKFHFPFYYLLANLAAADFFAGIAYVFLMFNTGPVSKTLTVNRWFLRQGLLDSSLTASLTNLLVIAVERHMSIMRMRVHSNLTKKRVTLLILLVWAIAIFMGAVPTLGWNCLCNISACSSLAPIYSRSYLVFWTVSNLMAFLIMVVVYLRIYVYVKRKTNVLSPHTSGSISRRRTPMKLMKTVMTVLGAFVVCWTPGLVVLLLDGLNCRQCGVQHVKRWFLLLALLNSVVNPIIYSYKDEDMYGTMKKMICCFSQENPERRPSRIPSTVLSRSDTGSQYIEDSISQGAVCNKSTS
Summary of the method: as §1

MDA-MB-231 cells [4] = test: In vitro invasion assay through Matrigel-coated transwell membranes; assay type: cell-based, human; details: P < 0.05
human LPA1 = human LPA1 (Homo sapiens, UniProt Q92633); test: Ca2+ mobilization assay, LPA1 expressed in RH7777 cells; assay type: cell-based; details: for Ki: read-out: LPA1 Ki; for IC50: read-out: LPA1 antagonist IC50
Summary of the method: as §1

[5] = target: T1, recombinant hemagglutinin-tagged ATX (ATX-HA); details: at 10 μmol/L; previously observed; cited from earlier work
[6] = Ca2+ mobilization, RH7777 cells

Sequence of human LPA5 (Q9H1C0 whole entry): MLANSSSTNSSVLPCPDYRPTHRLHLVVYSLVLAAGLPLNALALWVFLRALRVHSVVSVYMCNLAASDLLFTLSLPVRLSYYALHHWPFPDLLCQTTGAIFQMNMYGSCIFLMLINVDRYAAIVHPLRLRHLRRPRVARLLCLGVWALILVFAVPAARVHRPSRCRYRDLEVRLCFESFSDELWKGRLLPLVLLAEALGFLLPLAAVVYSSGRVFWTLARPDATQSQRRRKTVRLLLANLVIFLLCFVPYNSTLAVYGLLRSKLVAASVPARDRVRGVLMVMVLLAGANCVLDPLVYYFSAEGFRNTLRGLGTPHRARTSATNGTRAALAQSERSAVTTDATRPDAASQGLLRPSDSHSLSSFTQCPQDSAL
Sequence of human LPA4 (Q99677 whole entry): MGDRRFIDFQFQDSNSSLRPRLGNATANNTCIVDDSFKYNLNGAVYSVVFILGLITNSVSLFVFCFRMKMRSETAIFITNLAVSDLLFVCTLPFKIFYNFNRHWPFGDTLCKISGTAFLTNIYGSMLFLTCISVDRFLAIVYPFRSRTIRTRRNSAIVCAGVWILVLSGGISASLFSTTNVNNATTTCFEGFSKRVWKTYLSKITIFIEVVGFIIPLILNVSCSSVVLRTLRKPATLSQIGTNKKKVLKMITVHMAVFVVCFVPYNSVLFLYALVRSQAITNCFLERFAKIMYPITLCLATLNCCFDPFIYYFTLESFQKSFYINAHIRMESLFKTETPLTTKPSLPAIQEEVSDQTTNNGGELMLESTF
Sequence of human LPA1 (Q92633 whole entry): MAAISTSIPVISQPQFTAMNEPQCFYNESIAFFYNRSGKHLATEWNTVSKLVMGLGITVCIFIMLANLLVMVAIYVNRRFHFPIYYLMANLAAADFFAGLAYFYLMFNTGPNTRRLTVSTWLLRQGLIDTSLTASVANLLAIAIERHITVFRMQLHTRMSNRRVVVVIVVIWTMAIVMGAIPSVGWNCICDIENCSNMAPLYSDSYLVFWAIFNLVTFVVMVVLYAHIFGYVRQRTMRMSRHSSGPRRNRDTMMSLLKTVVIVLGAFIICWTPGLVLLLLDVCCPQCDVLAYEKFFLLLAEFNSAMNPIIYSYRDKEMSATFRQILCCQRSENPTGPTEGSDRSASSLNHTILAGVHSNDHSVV
Sequence of human LPA2 (Q9HBW0 whole entry): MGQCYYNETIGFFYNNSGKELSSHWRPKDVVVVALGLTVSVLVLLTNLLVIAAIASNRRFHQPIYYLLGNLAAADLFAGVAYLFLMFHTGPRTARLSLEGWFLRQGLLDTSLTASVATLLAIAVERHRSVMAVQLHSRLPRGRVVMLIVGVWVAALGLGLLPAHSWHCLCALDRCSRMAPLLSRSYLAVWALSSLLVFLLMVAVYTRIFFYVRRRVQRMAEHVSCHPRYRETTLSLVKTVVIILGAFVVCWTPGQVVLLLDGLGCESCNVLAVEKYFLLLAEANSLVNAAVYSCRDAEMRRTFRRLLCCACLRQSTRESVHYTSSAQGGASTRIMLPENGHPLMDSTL

| SMILES | Blood vessel density in tumor (CD31 staining) [1] | Tumor size relative to controls [1] | ATX inhibition [2] | IC50 [2] [nM] | Effect on MDA-MB-231 cell migration (MDA-MB-231 cells [3]) | LPA4 ligand type (human LPA4) | LPA4 inhibition (human LPA4) [%] | LPA5 ligand type (human LPA5; [6]) | LPA2 ligand type (human LPA2) | Ki (human LPA2) [nM] | IC50 (human LPA2) [nM] | LPA3 ligand type (human LPA3) | Ki (human LPA3) [nM] | IC50 (human LPA3) [nM] | Tumor volume relative to control group [1] | Inhibition of MDA-MB-231 invasion (MDA-MB-231 cells [4]) | LPA1 ligand type (human LPA1) | Ki (human LPA1) [nM] | IC50 (human LPA1) [nM] | LPA5 E max (human LPA5) [%] | other results |
| --- | --- | --- | --- | --- | --- | --- | --- | --- | --- | --- | --- | --- | --- | --- | --- | --- | --- | --- | --- | --- | --- |
| CC(=O)O[C@H]1C(=O)[C@@]2(C)[C@H]([C@H](OC(=O)c3ccccc3)[C@]3(O)C[C@H](OC(=O)[C@H](O)[C@@H](NC(=O)c4ccccc4)c4ccccc4)C(C)=C1C3(C)C)[C@]1(OC(C)=O)CO[C@@H]1C[C@@H]2O [Taxol, reference compound] | statistically different from the control | reduction of tumor size relative to controls | – | – | – | – | – | – | – | – | – | – | – | – | – | – | – | – | – | – | – |
| CCCCCCCCCCCCCCCC(=O)OC[C@@H](O)C[C@H](Br)P(=O)(O)O [1b] | – | – | 99.4 ± 2.7 % Inhibition (10 μmol/L) | 22 | inhibited the MDA-MB-231 cell migration | Antagonist | 33.1 | Antagonist | Antagonist | 241 | 275 | Antagonist | 623 | 2090 | significantly decreased the tumor volume | ~ 52% | Antagonist | 752 | 2080 | – | Decrease of MDA-MB-231 cell migration vs untreated control (MDA-MB-231 cells [3]; 40 μmol/L, P < 0.05): 57%; Ki (human LPA5; read-out: LPA5 Ki, Ca2+ mobilization, RH7777 cells): 376 nM; IC50 (human LPA5; read-out: LPA5 antagonist IC50, Ca2+ mobilization, RH7777 cells): 977 nM |
| CCCCCCCCCCCCCCCC(=O)OC[C@@H](O)C[C@@H](Br)P(=O)(O)O [1a] | – | – | 98.1 ± 2.3% inhibition (10 μmol/L) | 165 | inhibited the MDA-MB-231 cell migration | Antagonist | 35.1 | Partial agonist | Antagonist | 250 | 288 | Antagonist | 1830 | 4440 | significantly decreased the tumor volume | ~ 52% | Antagonist | 273 | 648 | 64 | – |
| CCCCCCCCCCCCCCCC(=O)OCC(O)CC(Br)P(=O)(O)O (stereo not drawn) [compound 1, palmitoyl α-bromomethylenephosphonate] | significantly lower blood vessel density | reduction of tumor size relative to controls | 102 ± 2.7% inhibition (10 μmol/L) | – | – | Antagonist | 13.9 | Partial agonist | Antagonist | 245 | 468 | Antagonist | – | – | – | – | Antagonist | 805 | 4520 | 54 | Effect of mixed diastereomers on cell migration (MDA-MB-231 cells [3]; data not shown): intermediate inhibition of cell migration; ATX activity inhibited [5]: over 98%; EC50 (human LPA5; read-out: LPA5 agonist EC50, Ca2+ mobilization, NS = non-saturated): 1280 nM; LPA3 inhibition (human LPA3; at 30 μmol/L (200 nmol/L LPA)): 71.3%; Blood vessel density in tumor (CD31 staining), sequential treatment ([1]; Taxol (10 mg/kg, two doses) then BrP-LPA 1 (10 mg/kg, two doses), i.p.): statistically different from the control; Tumor size relative to controls, sequential treatment ([1]; two injections of Taxol (10 mg/kg) week 1, then two injections of BrP-LPA 1 (10 mg/kg) week 2, i.p.): reduction of tumor size relative to controls |
